Measured values taken from ChEMBL document CHEMBL1938387 (J Med Chem, 2011).
Active and inactive are the calls of the source. No cut-off for these calls is given here.

Experiments:
KB = assay: Growth inhibition of human KB cells after 72 hrs by methylene blue assay; type: functional, cell-based
Method in brief: (§1)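 HT29, KB and MKN45 cells grown in DMEM, MEM or RPMI 1640 with 10% FBS at 37 °C in 5% CO2. Seeded at 8000−20000 cells/mL/well and allowed to adhere overnight. Exposed to various drug concentrations for 72 h, then methylene blue stain extracted with 1% N-lauroylsarcosine and A595 read. IC50 taken relative to untreated cells; means and standard errors, ≥3 independent experiments in duplicate.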

HT-29 = assay: Growth inhibition of human HT-29 cells after 72 hrs by methylene blue assay; type: functional, cell-based; conditions: HT-29, 72 h; method in brief: as §1
MKN-45 = assay: Growth inhibition of human MKN45 cells after 72 hrs by methylene blue assay; type: functional, cell-based; conditions: MKN-45, 72 h; method in brief: as §1
[1] = Growth inhibition of human KB-VIN10 cells after 72 hrs by methylene blue assay; type: functional, cell-based; conditions: KB-VIN10, 72 h
Method in brief: (§2)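 Resistant KB sublines were maintained in extra drug: KB-Vin10 in 10 nM vincristine, KB-S15 in 50 nM paclitaxel, KB-7D in 7 μM VP16. Cells were kept drug-free for 3 days before harvest. Seeded at 8000−20000 cells/mL/well and exposed 72 h. Read by methylene blue, A595 after N-lauroylsarcosine extraction. Means and standard errors of ≥3 experiments in duplicate.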

[2] = Growth inhibition of human KB-7d cells after 72 hrs by methylene blue assay; type: functional, cell-based; conditions: KB7D; method in brief: as §2
[3] = Growth inhibition of human KB-S15 cells after 72 hrs by methylene blue assay; type: functional, cell-based; conditions: KB-S15, 72 h; method in brief: as §2
[4] = (§3) Inhibition of bovine brain tubulin polymerization measured every 30 sec for 30 mins by turbidimetric assay; set-up: species or system Bos taurus
Bos taurus [5] = species: Bos taurus; assay: as §3
Bos taurus [6] = species: Bos taurus; assay: Displacement of [3H]cholchicine from bovine brain tubulin at 1 uM after 2 hrs by scintillation counting
Bos taurus [7] = species: Bos taurus; assay: Displacement of [3H]cholchicine from bovine brain tubulin at 5 uM after 2 hrs by scintillation counting
Bos taurus [8] = species: Bos taurus; assay: Displacement of [3H]cholchicine from bovine brain tubulin after 2 hrs by scintillation counting
Method in brief: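 Scintillation proximity assay: 0.08 μM [3H]colchicine plus test compound and 0.5 μg biotin-labeled tubulin in 80 mM PIPES pH 6.8, 1 mM EGTA, 10% glycerol, 1 mM MgCl2, 1 mM GTP, 2 h at 37 °C. Streptavidin SPA beads (80 μg) then added and counts read directly by scintillation counter.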

Bos taurus [9] = species: Bos taurus; assay: Inhibition of bovine brain tubulin polymerization at 5 uM measured every 30 sec for 30 mins by turbidimetric assay
HUVEC [10] = assay: Antiangiogenic activity in HUVEC assessed as inhibition of capillary tube formation after 4 hrs by Matrigel matrix assay; type: functional, cell-based; conditions: Homo sapiens
Method in brief: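 HUVECs seeded at 2 × 10^4 cells/well on Matrigel in M199 with 20% FBS and 20 ng/mL VEGF. Capillaries formed over 4 h before test compound or DMSO vehicle was added. Imaged at addition and 4 h later. Capillary tube networks counted manually under a microscope at 100×, expressed relative to vehicle control. Mean ± SD of three separate experiments.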

HUVEC [11] = assay: Cytotoxicity against HUVEC assessed as reduction in cell viability at 15 to 120 uM; type: cell-based; conditions: human

| Compound | IC50 (KB) [nM] | IC50 (HT-29) [nM] | IC50 (MKN-45) [nM] | IC50 [1] [nM] | IC50 [2] [nM] | IC50 [3] [nM] | also measured |
| --- | --- | --- | --- | --- | --- | --- | --- |
| COc1cc(Nc2ccc3c(N)c(OC)ccc3n2)cc(OC)c1OC | > 5000 | > 5000 | > 5000 | – | – | – | – |
| CC(=O)O[C@H]1C(=O)[C@@]2(C)[C@H]([C@H](OC(=O)c3ccccc3)[C@]3(O)C[C@H](OC(=O)[C@H](O)[C@@H](NC(=O)c4ccccc4)c4ccccc4)C(C)=C1C3(C)C)[C@]1(OC(C)=O)CO[C@@H]1C[C@@H]2O [PACLITAXEL] | – | – | – | 16500 | 7.9 | 273 | – |
| COc1cc(C(=O)c2ccc3c(Cl)c(OC)ccc3n2)cc(OC)c1OC | 45 | 51 | 60 | – | – | – | – |
| COc1cc(C(=O)c2ccc3c(Br)c(OC)ccc3n2)cc(OC)c1OC | 108 | 195 | 167 | – | – | – | – |
| COc1cc(-c2ccc3c(N)c(OC)ccc3n2)cc(OC)c1OC | > 5000 | > 5000 | > 5000 | – | – | – | – |
| COc1cc2c(c(OC)c1OC)-c1ccc(OC)c(=O)cc1[C@@H](NC(C)=O)CC2 [COLCHICINE] | – | 16.2 | 19.2 | – | – | – | – |
| CC[C@]1(O)C[C@H]2CN(CCc3c([nH]c4ccccc34)[C@@](C(=O)OC)(c3cc4c(cc3OC)N(C=O)[C@H]3[C@@](O)(C(=O)OC)[C@H](OC(C)=O)[C@]5(CC)C=CCN6CC[C@]43[C@@H]65)C2)C1 [VINCRISTINE] | – | – | – | 90.1 | 1.2 | 17.6 | – |
| COc1cc([C@@H]2c3cc4c(cc3[C@@H](O[C@@H]3O[C@@H]5CO[C@@H](C)O[C@H]5[C@H](O)[C@H]3O)[C@H]3COC(=O)[C@H]23)OCO4)cc(OC)c1O [ETOPOSIDE] | – | – | – | 23000 | 54000 | 3500 | – |

The next lines start with results.

| IC50 (KB) [nM] | IC50 (HT-29) [nM] | IC50 (MKN-45) [nM] | Compound | IC50 [1] [nM] | IC50 [2] [nM] | IC50 [3] [nM] | also measured |
| --- | --- | --- | --- | --- | --- | --- | --- |
| 18 | 16 | 4 | COc1cc(S(=O)(=O)c2ccc3c(N)c(OC)ccc3n2)cc(OC)c1OC | 2.8 | 2.4 | 2.5 | IC50 [4]: 2000 nM; inhibition (Bos taurus [5]): Dose-dependent effect; inhibition (Bos taurus [6]): 65%; inhibition (Bos taurus [7]): 85%; inhibition (Bos taurus [8]): Dose-dependent effect; inhibition (Bos taurus [9]): Active |
| 2.8 | 3.1 | 4.5 | COc1cc(C(=O)c2ccc3c(O)c(OC)ccc3n2)cc(OC)c1OC | 5.8 | 9.2 | 5.2 | IC50 [4]: 1500 nM; inhibition (Bos taurus [5]): Dose-dependent effect; inhibition (Bos taurus [6]): 91%; inhibition (Bos taurus [7]): 97%; inhibition (Bos taurus [9]): Active; Activity (HUVEC [10]): Dose-dependent effect; Activity (HUVEC [11]): Non-toxic |
| 451 | 1090 | 819 | COc1cc(C(=O)c2ccc3c(I)c(OC)ccc3n2)cc(OC)c1OC | – | – | – | – |
| 59 | 40 | 28 | COc1cc(Sc2ccc3c(N)c(OC)ccc3n2)cc(OC)c1OC | – | – | – | – |
| 31 | 139 | 61 | COc1cc(Oc2ccc3c(N)c(OC)ccc3n2)cc(OC)c1OC | 78.8 | 76.2 | 42.9 | IC50 [4]: 5800 nM; inhibition (Bos taurus [6]): 44%; inhibition (Bos taurus [7]): 60% |
